Experimental data as given in PubChem BioAssay AID652185 (Vanderbilt Specialized Chemistry Center, 2013).
The source made the active and inactive calls. The rule behind the calls is not given here.

Biological target: Metabotropic glutamate receptor 2 (Rattus norvegicus) (UniProt P31421)
Experiment: off-target modulation of rat mGlu2, profiling panel, selectivity assay for mGlu5 silent allosteric modulators, cell-based, HEK293A, Galpha15, calcium mobilization (AID 652185)
Conditions: HEK293A rmGlu2+Galpha15, Fluo4 calcium mobilization, glutamate CRC
Summary of the method: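 Test system: rat mGlu2 plus Galpha15 in HEK293A cells. Medium: HEPES-buffered HBSS with probenecid, pH 7.4. Also added: glutamate, 10 nM–1 mM, 9 concentrations. Doses: single compound dose of 10 µM, 1% DMSO final. Incubation: 60 min 37 °C dye load, compound 60 s pre-glutamate. Detection: Fluo4-AM (1 µM) calcium-dependent fluorescence.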

Sequence of Metabotropic glutamate receptor 2 (Rattus norvegicus) (P31421 whole entry, looked up): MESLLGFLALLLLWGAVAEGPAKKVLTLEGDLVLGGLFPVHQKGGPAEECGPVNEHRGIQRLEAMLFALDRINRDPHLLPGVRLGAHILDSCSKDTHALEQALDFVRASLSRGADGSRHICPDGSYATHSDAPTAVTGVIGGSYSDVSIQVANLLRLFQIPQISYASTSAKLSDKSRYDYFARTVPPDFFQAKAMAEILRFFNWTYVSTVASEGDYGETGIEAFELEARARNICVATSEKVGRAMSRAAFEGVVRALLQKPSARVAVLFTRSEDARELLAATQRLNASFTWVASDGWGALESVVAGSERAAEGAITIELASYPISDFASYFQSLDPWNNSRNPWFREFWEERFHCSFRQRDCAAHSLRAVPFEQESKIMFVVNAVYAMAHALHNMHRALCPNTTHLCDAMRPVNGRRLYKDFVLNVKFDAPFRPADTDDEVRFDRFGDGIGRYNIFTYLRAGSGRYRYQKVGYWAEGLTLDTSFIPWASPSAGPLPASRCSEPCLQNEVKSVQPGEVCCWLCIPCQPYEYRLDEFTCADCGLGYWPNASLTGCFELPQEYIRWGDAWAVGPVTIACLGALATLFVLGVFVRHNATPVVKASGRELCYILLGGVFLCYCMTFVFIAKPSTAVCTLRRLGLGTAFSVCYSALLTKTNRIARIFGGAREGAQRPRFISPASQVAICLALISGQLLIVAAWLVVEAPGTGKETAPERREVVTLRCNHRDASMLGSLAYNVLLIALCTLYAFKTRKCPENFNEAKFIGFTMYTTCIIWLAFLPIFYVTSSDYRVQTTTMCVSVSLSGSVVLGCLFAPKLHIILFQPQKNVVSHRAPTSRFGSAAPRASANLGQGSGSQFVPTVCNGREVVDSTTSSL

glutamate EC50 in presence of 10 uM compound (no shift = inactive): inactive
SMILES: O=C(c1ccc(C#Cc2cccc(F)c2)cn1)N1CC2CC2C1 (stereo unspecified)
